Screening data (PubChem)
In the library only some 3.7% were active in any assay of this set; here they are far more common.
Kir21 block: Kir2.1 (mouse) channel inhibition. HEK293-Kir2.1, FluxOR thallium flux fluorescence; active compounds read low. B-score at 10 µM. hit rate 0.85% among 310,000. AID 1672;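 active = fluorescence ratio B-score at or below minus 3 SD of library scores, with starting-brightness B-score within 2 SD, cut at about -4.2 in these data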;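 also: channel flux triggered by added potassium and thallium sulfate stimulus; B-score of peak minus minimum fluorescence over baseline after thallium stimulus; more negative B-score means stronger Kir2.1 block with less thallium influx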
KCNQ1 inh: blocks the human KCNQ1 potassium channel; AID 2642; P51787; CHO-K1 KCNQ1, FluxOR thallium flux fluorescence; active compounds read high; hit rate 1.3% among 310,000; B-score at 10 µM;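 active = compounds whose thallium flux B-score, printed positive for inhibition, exceeds three library SD while starting fluorescence stays within three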;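 also: channel opened by potassium depolarization with thallium stimulus after 20 min compound exposure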
KCNK9 block: blocks the human KCNK9 two-pore domain potassium channel; HEK293 KCNK9, FluxOR thallium flux fluorescence; active compounds read low; B-score at 10 µM; hit rate 1.2% among 310,000;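 active = ratio B-score over 3 SD below the library mean, with starting fluorescence within 5 SD of its mean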;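 also: negative B-score means less thallium flux so channel inhibition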
KCNQ1 pot: human KCNQ1 channel potentiation or activation | P51787 | CHO-K1 KCNQ1, thallium flux FluxOR fluorescence; active compounds read high | B-score at 10 µM | hit rate 0.35% among 310,000 | AID 2648;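 active = fluorescence ratio B-score, a plate-corrected score, at least three library SD, with initial intensity B-score within 5 SD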
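Material: CHO-K1 cells stably expressing KCNQ1. Medium: assay buffer for compound exposure, DMSO matched across wells. Reagent: K+/Tl+ depolarizing stimulus. Compound dosing: single-concentration screen. Times: 37 °C overnight plating, 90-min dark dye load, 20-min compound pretreatment. Technique: FluxOR Tl+ flux fluorescence.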
KCNK3 inh: human KCNK3 channel inhibition, primary screen; hit rate 0.84% among 340,000; B-score at 10 µM; AID 602410; O14649; CHO-KCNK3 thallium flux, FluxOR fluorescence; active compounds read low;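 active = B-score under library mean minus 4 SD, starting fluorescence ratio at most library mean plus 5 SD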;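 also: more negative B-score means stronger inhibition of thallium flux through KCNK3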
Target sequence (O14649 whole entry, looked up): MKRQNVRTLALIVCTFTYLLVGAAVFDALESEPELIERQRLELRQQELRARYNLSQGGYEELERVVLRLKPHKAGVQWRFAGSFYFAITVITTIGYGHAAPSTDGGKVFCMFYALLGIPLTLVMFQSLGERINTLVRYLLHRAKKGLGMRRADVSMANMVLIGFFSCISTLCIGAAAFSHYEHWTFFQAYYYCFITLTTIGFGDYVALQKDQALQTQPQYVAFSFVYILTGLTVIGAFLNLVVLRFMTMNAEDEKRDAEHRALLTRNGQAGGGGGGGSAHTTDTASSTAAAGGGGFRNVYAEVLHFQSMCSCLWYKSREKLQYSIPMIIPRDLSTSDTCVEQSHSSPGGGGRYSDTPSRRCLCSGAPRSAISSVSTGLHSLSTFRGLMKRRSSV
hERG rescue: compounds protecting human hERG from proarrhythmic drug block; CHO-hERG, FluxOR thallium flux, dofetilide IC70 present; hit rate 0.51% among 310,000; activation (rescue from dofetilide block), less the hit threshold, % at 10 µM; Q12809;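 active = activation above the mean of controls blocked by dofetilide plus 5 SD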;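 also: thallium influx through hERG after potassium depolarization seen as dye fluorescence rise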
The depositor's hits bear a star; i = inactive; · = not tested or not shown.

SMILES	Kir21 block	KCNQ1 inh	KCNK9 block	KCNQ1 pot	KCNK3 inh	hERG rescue
NS(=O)(=O)c1ccc(N2N=C(c3ccccc3)CC2c2ccc(F)cc2)cc1 (configuration not stated)	1.3	6*	-7.7*	i	i	-10
COc1ccc(CCNc2nnc(Sc3nnnn3-c3ccccc3)s2)cc1OC	-4.5*	i	i	i	i	-22
O=C(c1c(F)cccc1F)N1CCCC(c2nc(-c3cccs3)no2)C1 (configuration not stated)	-0.64	i	i	i	i	-6
CCOc1ccc(C(=O)CSc2nnc(C3CC3)n2C)cc1	0.21	i	i	i	i	6.4*
COc1ccccc1C1CN(c2ccc(F)cc2F)N=C1c1cccs1 (configuration not stated)	-0.27	i	-7.4*	i	i	-4
CCN(C(=O)CN1CCCCC1C)c1c(N)n(Cc2ccccc2)c(=O)[nH]c1=O (configuration not stated)	·	·	·	·	i	·
CN(c1ccccc1)c1nc(N)c([N+](=O)[O-])c(Nc2ccccc2F)n1	-1.6	i	-6.9*	i	i	-3
CN(CC(=O)Nc1cc(C(F)(F)F)ccc1-n1cncn1)Cc1ccccc1N1CCOCC1	·	·	·	·	i	·
CC(=O)c1cccc(NC(=S)NC(=O)c2cccc(C)c2)c1	0.69	i	i	i	i	-8
COc1cc(Cl)ccc1OCc1cc(C(=O)N2C[C@H]3CC[C@H]2C3)no1	-2.2	i	i	i	i	-11
Nn1c(Cc2cccc3ccccc23)nnc1SCc1ccccc1	-4.6*	i	i	i	i	-5
COc1cc(C(=O)NC2CCCC(C)C2C)ccc1OCC(=O)N1CCOCC1 (configuration not stated)	·	·	·	·	i	·
CCn1c(C)c(C(C)=O)c(N2CCN(c3ccccn3)CC2)nc1=S	2.3	i	-6.7*	i	i	2
CCCCn1c(C)cc(C)c(S(=O)(=O)c2ccccc2C)c1=O	-1.1	i	i	i	i	-2
CC1CCCC(NC(=S)NC(=O)c2ccccc2Br)C1C (configuration not stated)	0.62	i	i	8*	i	7.2*
COc1cc(NC(=O)COc2cc(O)c3c(c2)OC(C)(C)CC3=O)cc(OC)c1OC	0.02	9*	i	i	i	-28
Oc1ccccc1CN1CCCN(Cc2ccccc2O)C1	-3.7	i	i	i	i	5.0*
COc1cccc(/C=C/C(=O)OCC(=O)NCC2CCCCC2)c1OC	·	·	·	·	i	·
CCN1CC=C2C(C#N)=C(N)C(C#N)(C#N)C(c3cc(Cl)ccc3Cl)C2C1 (configuration not stated)	-3.6	12*	i	i	-10*	-12
Cc1ccc(OCC(O)CN2CCc3ccccc3C2)c(C)c1 (configuration not stated)	-7.9*	i	i	i	i	-8
COc1ccc(NC(C)(C)c2nnnn2-c2c(C)cccc2C)cc1	-0.23	i	i	i	i	-9
Cc1ccccc1C(=O)N1CCC(C(=O)Nc2ccc(S(=O)(=O)N3CCCCC3)cc2)CC1	1.6	i	i	i	i	-12
COc1ccc(-c2nnc(SCc3ccccn3)n2C)cc1	0.04	i	i	i	i	-9
O=[n+]1c2c(n([O-])c3cc(F)c(N4CCCC4)cc31)CCCC2	-4.1	9*	i	i	i	-16
N#C/C(=C/c1ccc(Sc2nc3ccccc3[nH]2)o1)c1cccc(Br)c1	0.36	i	i	i	-10*	-9
COC(=O)C(NC(=O)CCC(=O)N[C@@H](C(=O)OC)c1ccccc1)c1ccccc1 (some centres not stated)	0.02	i	i	i	i	-2
Cc1cc(C)c(OCCCNC2CCCC2)c(Br)c1	-3.4	i	i	i	i	-4
CCN(CC(=O)NCc1cccs1)C(=O)/C=C/c1cc(Br)ccc1OC(F)F	·	·	·	·	i	·
COc1ccc(-c2csc(N(CCCN(C)C)C(=O)c3ccccc3C)n2)cc1	-0.19	i	i	i	i	-6
CN1CCN(C(c2ccccn2)c2cc(Cl)c3cccnc3c2O)CC1 (configuration not stated)	-0.47	i	i	i	i	-10
